# Assay results published in paper PMC11439047 (Nature Communications, 2024).
# Positions count from the first letter of the chain named.
# Assays:
# [1] = target: T1, P2X1 receptor R292A (Homo sapiens, UniProt P51575, R292A); test: Saturation radioligand binding with [3H]-α,β-methylene ATP
# T1 sequence (P51575 1-399 R292A): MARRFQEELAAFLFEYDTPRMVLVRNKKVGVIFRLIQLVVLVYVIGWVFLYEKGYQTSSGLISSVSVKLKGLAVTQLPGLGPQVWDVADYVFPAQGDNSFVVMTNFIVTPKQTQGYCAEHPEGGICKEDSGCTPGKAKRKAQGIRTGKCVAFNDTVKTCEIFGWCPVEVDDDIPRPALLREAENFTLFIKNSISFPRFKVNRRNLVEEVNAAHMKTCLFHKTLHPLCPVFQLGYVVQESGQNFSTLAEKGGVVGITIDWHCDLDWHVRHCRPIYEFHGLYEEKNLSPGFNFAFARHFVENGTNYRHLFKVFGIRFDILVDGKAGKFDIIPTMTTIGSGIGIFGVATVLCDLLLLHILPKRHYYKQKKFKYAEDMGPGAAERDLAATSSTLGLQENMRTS
# Summary of the method: (§1)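 Whole HEK293 Flp-In T-REx cells stably expressing receptor, tetracycline-induced (150 ng/ml, 2 days), 15,000 cells/well, washed in HEPES binding buffer pH 7.4 with Ca2+/Mg2+. Increasing [3H]-α,β-methylene ATP added, 3 h room temperature with gentle agitation; non-specific binding with 10 μM ATP. Ice-cold 0.9% NaCl washes, scintillation counting (CCPM). Specific binding fitted one-site; values above 300 nM termed not defined.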
# [2] = target: T2, P2X1 receptor E122A (Homo sapiens, UniProt P51575, E122A); test: Calcium ion influx assay; type: cell-based
# T2 sequence (P51575 1-399 E122A): T1 sequence (P51575 1-399 R292A) with E122A, A292R
# Summary of the method: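 Tetracycline-induced (150 ng/mL, 2 days) stable HEK293 Flp-In T-REx cells at 15,000 cells/well, loaded with Fluo-8 for 1 h at 37 °C in probenecid-containing HEPES buffer, pH 7.4. Then 30 min buffer incubation, 20 s baseline, agonist addition and 2 min reading (ex 485/em 525 nm). Max-minus-min fluorescence normalised to 10 µM ionomycin, rescaled 0–100. Constrained four-parameter fit; EC50 per experiment; four independent experiments, triplicate.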
# [3] = target: T3, P2X1 receptor K215A (Homo sapiens, UniProt P51575, K215A); test: Saturation radioligand binding with [3H]-α,β-methylene ATP
# T3 sequence (P51575 1-399 K215A): T1 sequence (P51575 1-399 R292A) with K215A, A292R
# Summary of the method: as §1
smiles,measurement,setting,value
"Nc1ncnc2c1ncn2[C@@H]1O[C@H](COP(=O)(O)CP(=O)(O)OP(=O)(O)O)[C@@H](O)[C@H]1O [α,β-methylene ATP]",binding affinity compared to WT-P2X1,[1],reduced
same,fold decrease in potency compared to WT-P2X1,[2],18.5 fold
same,binding affinity compared to WT-P2X1,[3],similar
